# Assay outcomes: PubChem, several laboratories
# In the library only some 2.3% were active in any assay of this set; here they are far more common.
# Fh CTSL1 inh: counter-screen for PFM18AAP inhibitors: inhibitors of F. hepatica cathepsin L1; actives 0.49% (n = 300,000); inhibition, % at 5.96 µM; recombinant F. hepatica cathepsin L1, Z-Leu-Arg-MCA fluorescence; AID 1906;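 active = inhibition above the mean of all tested compounds plus 3 SD, set per screening campaign, cut at about 17% in these data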
# UCH37 inh: human UCH37 deubiquitinating enzyme inhibition. Q9Y5K5. purified proteasome/UCH37, Ub-AMC cleavage fluorescence. inhibition, % (test concentration not listed). actives 0.33% (n = 330,000). AID 588478;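 active = mean inhibition over replicate wells above about 20%, limit read from the data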
#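 Material: human UCH37 enzyme supplied as purified proteasome complex. Measure: % inhibition of Ub-AMC cleavage fluorescence. Medium: pH 7.4 Tris-HCl (50 mM) with ovalbumin, ATP-MgCl2, DTT. Times: 30 min preincubation with enzyme, 25 min cleavage at room temperature. Detection: AMC fluorescence intensity at 355/460 nm.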
# PP1 counter: counter-screen for PP5 inhibitors: inhibitors of human PP1-alpha; P62136; purified PP1alpha, OMFP fluorescence; inhibition, % at 6.7 µM; actives 0.9% (n = 320,000); AID 2235;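 active = inhibition above the mean inhibition of all tested compounds plus 3 SD, computed separately for each screening campaign, cut at about 15% in these data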
# UBC13 polyUb: human UBC13 polyubiquitination inhibition. P61088. UBC13 polyubiquitin chain formation, TR-FRET. inhibition, % at 20 µM. actives 0.47% (n = 330,000). AID 485273; in the data active = inhibition above about 45%, passing the limit was not always enough
# PREPL inh: inhibitors of human prolyl oligopeptidase-like enzyme PREPL. actives 0.68% (n = 320,000). AID 2751. inhibition, % at 5.96 µM. recombinant PREPL, fluorescence polarization activity-based probe; in the data active = inhibition above about 43%
# Target sequence (Q4J6C6 whole entry, looked up): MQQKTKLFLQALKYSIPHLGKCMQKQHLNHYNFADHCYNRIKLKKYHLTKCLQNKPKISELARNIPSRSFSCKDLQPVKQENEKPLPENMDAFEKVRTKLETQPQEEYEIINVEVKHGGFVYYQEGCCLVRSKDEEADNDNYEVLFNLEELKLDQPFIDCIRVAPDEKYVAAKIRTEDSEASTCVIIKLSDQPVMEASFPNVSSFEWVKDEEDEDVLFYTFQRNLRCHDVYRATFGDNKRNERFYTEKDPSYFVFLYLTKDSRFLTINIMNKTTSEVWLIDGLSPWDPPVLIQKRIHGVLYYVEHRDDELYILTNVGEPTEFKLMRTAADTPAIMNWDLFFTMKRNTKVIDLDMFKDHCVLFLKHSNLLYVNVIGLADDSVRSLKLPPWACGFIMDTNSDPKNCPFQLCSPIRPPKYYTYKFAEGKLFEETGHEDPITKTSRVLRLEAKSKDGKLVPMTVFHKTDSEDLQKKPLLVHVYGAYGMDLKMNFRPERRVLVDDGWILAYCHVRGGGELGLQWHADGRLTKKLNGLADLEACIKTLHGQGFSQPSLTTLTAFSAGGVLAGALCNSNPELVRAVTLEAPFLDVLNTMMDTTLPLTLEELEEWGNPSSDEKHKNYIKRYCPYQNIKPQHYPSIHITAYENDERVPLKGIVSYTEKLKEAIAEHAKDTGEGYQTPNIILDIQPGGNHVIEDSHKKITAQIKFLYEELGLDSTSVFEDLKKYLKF
# PP5 inh: PP5 (human) phosphatase inhibition; inhibition, % at 6.7 µM; purified PP5c, OMFP substrate fluorescence; actives 0.18% (n = 320,000); AID 1987;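 active = inhibition above the campaign's mean inhibition across all tested compounds plus 3 SD, cut at about 9.5% in these data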
# PP1 confirm: confirmation of human PP1 phosphatase inhibitors | actives 52% (n = 1,900) | AID 2358 | shares compounds with PP1 counter | inhibition, % at 6.7 µM | purified PP1alpha, OMFP substrate fluorescence;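 active = mean PP1 inhibition above a set limit taken from the earlier primary screen, cut at about 15% in these data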
# PP5 counter: PP5 phosphatase inhibition, counter-screen for PP1 inhibitors. shares compounds with PP1 counter. purified PP5c, OMFP fluorescence. inhibition, % at 6.7 µM. actives 4% (n = 1,900). AID 2360;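 active = mean PP5 inhibition over triplicate wells above about 9.5% taken from the earlier PP1 screen, limit read from the data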
# Numbers stand for hits; - = inactive; . = no result given.
SMILES,Fh CTSL1 inh,UCH37 inh,PP1 counter,UBC13 polyUb,PREPL inh,PP5 inh,PP1 confirm,PP5 counter
c1ccc(C2=Nn3c(nnc3-c3cc(-c4ccccc4)n[nH]3)SC2)cc1,-,-,-,-,-,-,.,.
O=C1C(Cc2ccccc2)Nc2ncnc(N3CCc4ccccc4C3)c2N1Cc1ccc(Br)cc1 (stereo not drawn),-,.,20,-,-,-,-,-
CCOC(=O)C1CCN(C(=O)Nc2ccc3c(c2)nc(C)n3C)CC1,-,-,-,-,-,-,.,.
Oc1ccc(C=NNc2nc(-c3ccc(Cl)cc3)cc(C(F)(F)F)n2)cc1,.,-,.,.,.,.,.,.
Clc1ccc(C2[C@H]3CN(Cc4cccnc4)[C@H](c4ccccc4)C34CC2(c2ccccc2)C4)cn1 (stereo partly drawn),-,-,21,-,-,-,17,-
CC(=NNc1cccc([N+](=O)[O-])c1)c1ccccc1O,.,-,.,.,.,.,.,.
CSc1ccc(C=NNC(=O)c2ccccc2Cl)cc1,.,-,.,.,.,.,.,.
O=c1oc2ccccc2nc1C=C(O)/C=C/c1ccc(F)cc1,.,-,.,.,.,.,.,.
CCN(CC)c1ccc(C=NNC(=O)c2cc(C)nc3ccccc23)cc1,.,-,.,.,.,.,.,.
COc1ccc2c(c1OC)C(=O)OC2CC(=NNC(N)=O)c1ccccc1 (stereo not drawn),.,-,.,.,.,.,.,.
c1ccc(C2=Nn3c(nnc3-c3n[nH]c4c3CCC4)SC2)cc1,-,-,-,-,-,-,.,.
Cc1ccc(C)c(S(=O)(=O)N2CCC(c3nc4c(nnn4Cc4ccc5c(c4)OCCO5)c(=O)[nH]3)CC2)c1,-,-,23.6,-,-,-,21.8,-
Cc1cc(NC(=O)CSc2nnc(NCc3ccccc3)s2)no1,-,-,-,-,-,-,.,.
Cc1ccc(-c2ccc(SCC(=O)Nc3ccc4c(c3)OCCO4)nn2)cc1,-,-,38.3,-,-,-,-,-
CCOc1ccc(NC(=O)CSc2ncc(-c3ccc(F)cc3)n2Cc2ccco2)cc1,-,-,-,-,-,-,.,.
NC(=O)CC(NC(=O)c1ccccc1)c1ccc(N2CCN(c3ccc(F)cc3)CC2)c([N+](=O)[O-])c1 (stereo not drawn),-,-,18.0,-,-,-,-,-
COc1ccc(NC(=O)CSc2nc(O)cc(=O)n2-c2ccc(OC)cc2)cc1,-,-,19.5,-,-,-,-,-
CCc1ccc(-c2cn3c(n2)SCC3)cc1,-,-,-,-,-,-,.,.
CC(C)CCNC(=O)COc1ccc2c(c1)C(=O)CC(C)(C)O2,-,-,-,-,-,-,.,.
CCN(c1ccccc1)S(=O)(=O)c1ccc(C(=O)Nc2nnc(-c3ccco3)o2)cc1,-,-,19.4,-,-,-,22.8,-
Cc1ccc(C(=O)N(Cc2nnc(-c3ccc(Cl)cc3)o2)C2CC2)o1,.,-,-,-,-,-,.,.
C=C(C)C(=O)Nc1cccc(C2=NOC3(C2)C[C@H](C(N)=O)N(C(=O)CC#N)C3)c1 (stereo partly drawn),-,-,37,-,-,-,-,-
CCOC(=O)c1c(NC(=O)COC(=O)c2ccc(O)cc2)sc(C(=O)N(C)C)c1C,-,-,-,-,-,-,.,.
O=C(Nc1nc(-c2ccccn2)cs1)c1ccc(F)c(S(=O)(=O)N2CCOCC2)c1,.,-,30,-,-,-,37,-
CCOc1ccccc1NC(=O)CSc1nc2nc(-c3cccs3)cc(C(F)(F)F)c2c(=O)[nH]1,-,-,21,-,-,-,-,-
SMILES,Fh CTSL1 inh,UCH37 inh,PP1 counter,UBC13 polyUb,PREPL inh,PP5 inh,PP1 confirm,PP5 counter
O=C(CCCCCNC(=O)c1ccccc1Cl)NN=Cc1ccco1,.,-,.,.,.,.,.,.
CCc1ccc2[nH]c(=O)c(CN(Cc3ccc4c(c3)OCO4)Cc3nnnn3C3CCCC3)cc2c1,-,-,21,-,-,-,-,-
COc1ccc(/C=N/Nc2nc(C(=O)O)cs2)cc1,-,.,20.0,-,-,-,-,-
CN(c1ccccc1)S(=O)(=O)c1ccc(C(=O)Nc2nnc(-c3ccco3)o2)cc1,-,-,22.3,-,-,-,20.4,-
COc1ccc(C2(C)NC(=O)N(CC(=O)Nc3ccc4ccccc4c3)C2=O)cc1OC (stereo not drawn),.,-,.,-,.,.,.,.
CCOC(=O)N1CCN(S(=O)(=O)c2ccc(C(=O)Nc3nnc(CC)o3)cc2)CC1,-,-,-,-,-,-,.,.
C[n+]1cccc2c(Br)ccc([O-])c21,-,-,-,-,-,-,.,.
Nc1ncnc2oc(-c3ccco3)c(-c3ccco3)c12,-,-,25.2,61.0,-,-,16.1,-
c1ccc(Nc2nc(-c3ccccn3)cs2)cc1,-,-,50,-,-,-,46,-
CC(=NNS(=O)(=O)c1ccccc1)c1ccc(Cl)cc1,.,-,.,.,.,.,.,.
Cc1ccc2[nH]c(=O)c(-c3nc4cc(C)ccn4c3NCc3ccco3)cc2c1,-,-,18,-,-,-,21,-
CC(C)c1ccc(NC(=O)Nc2cc3sccc3n2C)cc1,-,-,18,-,-,-,-,-
COc1cccc(-n2c(SCC(=O)Nc3ccc4c(c3)CCC4)nc3ccccc3c2=O)c1,-,-,18.9,.,-,-,-,-
N#Cc1ccc(CSc2nnc(NC(=O)c3ccc4ncsc4c3)s2)cc1,-,-,24,-,-,-,49,-
Cc1ccccc1C1C(C#N)=C2N=C(N)c3c(sc4c3CCCCC4)N2C2=C1C(=O)CCC2 (stereo not drawn),-,-,25.4,-,-,-,18.2,-
NC(=O)CC(NC(=O)Cc1cccc2ccccc12)c1ccc(N2CCCCCC2)c([N+](=O)[O-])c1 (stereo not drawn),-,-,-,-,-,-,.,.
CCSc1nnc([C@H](Cc2ccccc2)NC(=O)OC(C)(C)C)o1,-,-,-,-,-,-,.,.
Nc1nonc1-n1nnc(C(=O)N/N=C/c2ccc(Cl)cc2Cl)c1CN1CCCCC1,-,.,-,-,-,-,.,.
O=C(O)CN1C(=O)/C(=C/C=C/c2ccccc2)SC1=S,-,-,-,-,-,-,.,.
CN(CC(O)COc1ccccc1F)C1CCCCC1 (stereo not drawn),-,-,-,-,-,-,.,.
O=C(CC1CC2CCC1C2)Nc1nc(-c2ccccn2)cs1 (stereo not drawn),-,-,40,-,-,-,41,-
CCOc1ccc(S(=O)(=O)NCCC(=O)N2CC(C)CC(C)C2)cc1 (stereo not drawn),-,-,79,-,-,-,-,-
Cc1occc1C(=O)NN=Cc1ccc(Cl)c([N+](=O)[O-])c1,.,-,.,.,.,.,.,.
S=c1[nH]nc(COc2ccccc2)n1/N=C/c1cccc(Br)c1,-,.,32.7,-,-,-,-,-
CCOc1ccc(NC(=O)CN(C)C(=O)Cn2c(=O)oc3ccccc32)cc1OCC,-,-,41,-,-,-,-,-
O=[N+]([O-])c1ccc(C=Nn2c(C3CCCCC3)n[nH]c2=S)cc1,.,-,.,.,.,.,.,.
C/C=C/C=C\C(=O)Nc1cccc(C2=NOC3(C2)C[C@H](C(N)=O)N(C(=O)CC#N)C3)c1 (stereo partly drawn),-,-,19,-,-,-,-,-
